Data taken from ChEMBL document CHEMBL1145382, “Novel ergopeptides as dual ligands for adenosine and dopamine receptors” (J Med Chem, 2007).
Non-standard residues stand in square brackets, D forms with d. Residues, ends and D or L forms follow the SMILES beside them. Phe(4-NO2) = N[C@@H](Cc1ccc([N+](=O)[O-])cc1)C(=O)O; Phe(4-F) = N[C@@H](Cc1ccc(F)cc1)C(=O)O; hCha = N[C@@H](CCC1CCCCC1)C(=O)O

Columns and labels:
Format in all cases: cell membranes
Details in all cases: Ovis aries, target entry is the homologue from another species
[1] = molecular target: T1, Adenosine receptor A1 (Homo sapiens) (UniProt P30542); test: Displacement of [3H]R-PIA from adenosine A1 receptor in lamb striatum membrane at 50 uM after 1 hr
T1 sequence (whole entry): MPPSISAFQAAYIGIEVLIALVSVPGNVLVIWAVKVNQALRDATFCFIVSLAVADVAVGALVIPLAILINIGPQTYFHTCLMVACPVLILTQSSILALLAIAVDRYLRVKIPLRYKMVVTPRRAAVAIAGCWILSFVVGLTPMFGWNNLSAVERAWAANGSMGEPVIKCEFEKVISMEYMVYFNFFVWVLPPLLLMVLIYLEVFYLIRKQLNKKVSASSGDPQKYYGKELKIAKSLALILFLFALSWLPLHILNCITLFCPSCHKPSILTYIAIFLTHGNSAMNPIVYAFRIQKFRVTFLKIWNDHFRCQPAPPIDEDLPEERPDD
Procedure, shortened: (§1)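 Single-concentration screen at 50 µM ergopeptide on lamb striatal membranes (0.5 mg protein/mL), 22 °C, 50 mM Tris-HCl pH 7.4. Radioligands: [3H]SCH 23390 1.2 nM (D1), [3H]YM 09151-2 0.9 nM (D2), [3H]R-PIA 2.2 nM (A1, with MgCl2 and ADA), [3H]CGS 21680 20.1 nM (A2A, with MgCl2 and ADA). Specific binding displaced, after filtration and scintillation counting.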

Adenosine receptor A2a = Adenosine receptor A2a (Homo sapiens, UniProt P29274); test: Displacement of [3H]CGS 21680 from adenosine A2A receptor in lamb striatum membrane at 50 uM after 2 hrs; procedure, shortened: as §1
Sequence of Adenosine receptor A2a (P29274 whole entry): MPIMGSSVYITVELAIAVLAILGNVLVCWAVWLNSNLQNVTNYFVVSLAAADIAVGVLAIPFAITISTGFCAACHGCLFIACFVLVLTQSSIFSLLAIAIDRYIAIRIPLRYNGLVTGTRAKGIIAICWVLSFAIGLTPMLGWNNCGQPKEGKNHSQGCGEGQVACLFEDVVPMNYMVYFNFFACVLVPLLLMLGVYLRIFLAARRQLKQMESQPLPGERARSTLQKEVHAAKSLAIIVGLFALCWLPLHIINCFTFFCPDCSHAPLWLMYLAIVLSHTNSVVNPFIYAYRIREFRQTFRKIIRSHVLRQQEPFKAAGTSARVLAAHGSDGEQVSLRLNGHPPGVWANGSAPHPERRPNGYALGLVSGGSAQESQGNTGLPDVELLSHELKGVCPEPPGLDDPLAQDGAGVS

[2] = molecular target: D(1A) dopamine receptor (Homo sapiens) (UniProt P21728); test: Displacement of [3H]SCH 23390 from dopamine D1 receptor in lamb striatum membrane at 50 uM after 1 hr; procedure, shortened: as §1
Sequence of D(1A) dopamine receptor (Homo sapiens) (P21728 whole entry): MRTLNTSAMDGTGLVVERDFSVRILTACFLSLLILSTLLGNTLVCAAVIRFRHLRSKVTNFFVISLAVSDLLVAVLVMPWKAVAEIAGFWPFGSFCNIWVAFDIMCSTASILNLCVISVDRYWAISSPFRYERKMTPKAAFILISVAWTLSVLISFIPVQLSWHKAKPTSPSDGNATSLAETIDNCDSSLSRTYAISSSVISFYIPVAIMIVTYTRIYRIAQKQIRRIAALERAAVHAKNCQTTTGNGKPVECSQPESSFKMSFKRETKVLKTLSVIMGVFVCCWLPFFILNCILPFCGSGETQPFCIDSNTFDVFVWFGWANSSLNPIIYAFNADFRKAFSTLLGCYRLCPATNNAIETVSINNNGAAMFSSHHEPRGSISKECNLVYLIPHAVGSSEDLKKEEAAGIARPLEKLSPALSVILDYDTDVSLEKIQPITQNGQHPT

[3] = molecular target: D(2) dopamine receptor (Homo sapiens) (UniProt P14416); test: Displacement of [3H]YM 09151-2 from dopamine D2 receptor in lamb striatum membrane at 50 uM after 2 hrs; procedure, shortened: as §1
Sequence of D(2) dopamine receptor (Homo sapiens) (P14416 whole entry): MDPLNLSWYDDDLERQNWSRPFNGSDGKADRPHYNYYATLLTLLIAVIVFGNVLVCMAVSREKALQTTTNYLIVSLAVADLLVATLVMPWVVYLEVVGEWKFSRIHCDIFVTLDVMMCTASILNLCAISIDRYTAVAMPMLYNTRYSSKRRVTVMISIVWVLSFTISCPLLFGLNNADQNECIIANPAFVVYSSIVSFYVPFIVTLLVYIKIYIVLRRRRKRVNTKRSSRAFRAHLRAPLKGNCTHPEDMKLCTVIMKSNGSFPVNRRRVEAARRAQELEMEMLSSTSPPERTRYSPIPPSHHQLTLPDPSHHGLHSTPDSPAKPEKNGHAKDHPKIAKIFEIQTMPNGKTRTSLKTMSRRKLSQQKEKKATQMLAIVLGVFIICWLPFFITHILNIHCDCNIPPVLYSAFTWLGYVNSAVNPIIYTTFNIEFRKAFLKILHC

Measured: Activity

CC(=O)N[C@H](C(=O)N[C@@H](CCC1CCCCC1)C(=O)N1CCCC(C(N)=O)C1)C(C)C (stereo not given in full)
< 40%: all assays above

CN1C[C@H](C(N)=O)C=C2c3cccc4[nH]cc(c34)C[C@H]21
< 40%: all assays above

CC(=O)N[C@H](C(=O)N[C@@H](CCC1CCCCC1)C(=O)N1c2ccccc2C[C@H]1C(N)=O)C(C)C
< 40%: all assays above

CC(=O)N[C@@H](CCC1CCCCC1)C(=O)N[C@@H](Cc1ccc(F)cc1)C(=O)N1CCC[C@H]1C(N)=O (Ac-[hCha]-[Phe(4-F)]-Pro-NH2)
< 40%: all assays above

CC(=O)N[C@H](C(=O)N[C@@H](Cc1ccc([N+](=O)[O-])cc1)C(=O)N1CCC[C@H]1C(N)=O)C(C)C (Ac-Val-[Phe(4-NO2)]-Pro-NH2)
< 40%: all assays above

CC(=O)N[C@@H](Cc1ccc([N+](=O)[O-])cc1)C(=O)N[C@@H](CCC1CCCCC1)C(=O)N1CCCC(C(N)=O)C1 (stereo not given in full)
< 40%: all assays above

CC(=O)N[C@@H](CCC1CCCCC1)C(=O)N[C@H](C(=O)N1CCC[C@H]1C(N)=O)C(C)C (Ac-[hCha]-Val-Pro-NH2)
< 40%: all assays above

CC(=O)N[C@@H](Cc1ccc([N+](=O)[O-])cc1)C(=O)N[C@@H](Cc1ccc(F)cc1)C(=O)N1CCCC(C(N)=O)C1 (stereo not given in full)
< 40%: all assays above

CC(=O)N[C@@H](Cc1ccc([N+](=O)[O-])cc1)C(=O)N[C@H](C(=O)N1c2ccccc2C[C@H]1C(N)=O)C(C)C
< 40%: all assays above

CC(=O)N[C@H](C(=O)N[C@@H](Cc1ccc(F)cc1)C(=O)N1CCC[C@H]1C(N)=O)C(C)C (Ac-Val-[Phe(4-F)]-Pro-NH2)
< 40%: all assays above
